20 compounds from ChEMBL document CHEMBL5357076, “Structure-ATPase Activity Relationship of Rhodamine Derivatives as Potent Inhibitors of P-Glycoprotein CmABCB1” (ACS Med Chem Lett, 2024) can be followed below.

A word on the Km: it is the concentration of substrate that gives half-maximal velocity. One may read the Ki as the equilibrium dissociation constant of an inhibitor or competing ligand from its target.

The test system of assay [1] is Cyanidioschyzon merolae. Put plainly: Binding affinity to Cyanidioschyzon merolae ABCB1 assessed as Km. The gist of the method: (§1)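 Purified wild-type CmABCB1 in β-DDM micelles; ATPase activity measured against rhodamine concentration with 5 mM ATP in 50 mM Tris–HCl (pH 7.5 at 37 °C), 150 mM NaCl, 0.05% (w/v) β-DDM, 37 °C, 30 min. Bell-shaped activity curve fitted to a modified Michaelis–Menten equation giving Km (stimulation) and Ki (substrate inhibition); means ± SD, n = 3.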

The nature of assay [2]: Inhibition of Cyanidioschyzon merolae ABCB1 ATPase activity assessed as inhibition constant by colorimetric analysis. The method, boiled down:
as §1

The subject of assay [3] is Saccharomyces cerevisiae. Put plainly: Antimicrobial activity against Saccharomyces cerevisiae expressing AD1-8u- cells assessed as growth inhibition upto 30 uM incubated for 15 to 17 hrs. Format: functional, organism-based. Conditions: time 15-17 hrs. The gist of the method: (§2)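 S. cerevisiae AD1-8u cells expressing wild-type CmABCB1, alongside mock-transfected AD1-8u cells, grown in YPD medium with a range of drug concentrations at 30 °C for 15–17 h; growth compared between strains; means ± SD, n = 3.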

The subject of assay [4] is Saccharomyces cerevisiae. Nature of the assay: Antimicrobial activity against Saccharomyces cerevisiae expressing AD1-8u- cells assessed as growth inhibition at 1 uM incubated for 15 to 17 hrs. Format: functional, organism-based. Conditions: time 15-17 hrs. The gist of the method:
as §2

The subject of assay [5] is Cyanidioschyzon merolae. Nature of the assay: Potency index, ratio of test compound Km to Rhodamine 6G Km for binding affinity to Cyanidioschyzon merolae ABCB1 assessed as Km.
For assay [6], the system named is Cyanidioschyzon merolae. Nature of the assay: Potency index, ratio of test compound Ki to Rhodamine 6G Ki for inhibition of Cyanidioschyzon merolae ABCB1 ATPase activity assessed as inhibition constant by colorimetric analysis.
Assay [7] relates to Cyanidioschyzon merolae. Nature of the assay: Substrate activity at Cyanidioschyzon merolae ABCB1 4WY/M391W mutant assessed as tryptophan quenching ratio by measuring inner chamber entry by fluorescence based analysis. The gist of the method:
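Purified CmABCB1 4WY/M391W mutant (four of six native Trp removed, Trp introduced at 391), 13 μg/mL in 20 mM Tris–HCl (pH 7.5 at 25 °C), 150 mM NaCl, 0.05% (w/v) β-DDM, titrated with compound (0–1.0 μM) at 25 °C; excitation 290 nm, quenching ratio of emission at 340 nm.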

The source made the active and inactive calls. The rule behind the calls is not given here.

With `CCCCOC(=O)c1ccccc1-c1c2cc(C)/c(=N\CC)cc-2oc2cc(NCC)c(C)cc12`, the Km in the assay on Cyanidioschyzon merolae [1] turned out to be 4.6 µM. Also, the Ki in assay [2] was 560 µM.
Taken in the same sequence, the figures for `O=C(OCCc1ccccc1)c1ccccc1C1=c2cc3c(cc2Oc2cc4c(cc21)CCCN4)=NCCC3` were 1.4 µM and 8.1 µM.
Take `O=C(OCc1ccc2ccccc2c1)c1ccccc1C1=c2cc3c(cc2Oc2cc4c(cc21)CCCN4)=NCCC3`: in the assay with Cyanidioschyzon merolae [1], the Km came to 0.77 µM. The Ki in assay [2] worked out at 9.6 µM.
In the case of `Cc1cccc(COC(=O)c2ccccc2C2=c3cc4c(cc3Oc3cc5c(cc32)CCCN5)=NCCC4)c1`, in the assay on Cyanidioschyzon merolae [1], the Km is 0.56 µM. For the same compound, the Ki in assay [2] is 8.4 µM.
With `O=C(OCc1cc(C(F)(F)F)cc(C(F)(F)F)c1)c1ccccc1C1=c2cc3c(cc2Oc2cc4c(cc21)CCCN4)=NCCC3`, in the assay on Cyanidioschyzon merolae [1], the Km is 2.3 µM. In addition, the Ki in assay [2] came out at 6.3 µM.
Regarding `CCCCOC(=O)c1ccccc1C1=c2cc3c(cc2Oc2cc4c(cc21)CCCN4)=NCCC3`, the Km with Cyanidioschyzon merolae [1] was found to be 1.7 µM. In assay [2], the Ki was found to be 14 µM.
Turning to `CCCCOC(=O)c1ccccc1C1=c2cc3c4c(c2Oc2c1cc1c5c2CCCN5CCC1)CCC[N+]=4CCC3`, in the assay on Cyanidioschyzon merolae [1], the Km came to 1.5 µM. Also, the Ki in assay [2] is 43 µM.
Taken in the same sequence, the figures for `COc1ccccc1COC(=O)c1ccccc1C1=c2cc3c(cc2Oc2cc4c(cc21)CCCN4)=NCCC3` were 0.5 µM and 8.2 µM.
Consider `COc1ccc(COC(=O)c2ccccc2C2=c3cc4c(cc3Oc3cc5c(cc32)CCCN5)=NCCC4)cc1`, for which the Km with Cyanidioschyzon merolae [1] turned out to be 0.73 µM. Further, the Ki in assay [2] amounted to 9.1 µM.
As for `O=C(OCc1ccccc1C(F)(F)F)c1ccccc1C1=c2cc3c(cc2Oc2cc4c(cc21)CCCN4)=NCCC3`, in the assay on Cyanidioschyzon merolae [1], the Km was 3.9 µM. The Ki in assay [2] is 1.2 µM.
The like results for `O=C(OCc1cccc(C(F)(F)F)c1)c1ccccc1C1=c2cc3c(cc2Oc2cc4c(cc21)CCCN4)=NCCC3` were, in that order, 0.44 µM and 18 µM.
On to `CN(C)c1cccc(COC(=O)c2ccccc2C2=c3cc4c(cc3Oc3cc5c(cc32)CCCN5)=NCCC4)c1`, for which the Km with Cyanidioschyzon merolae [1] is 0.52 µM. In addition, the inhibitory constant (Ki) in assay [2] turned out to be 10 µM.
Turning to `CC/N=c1/cc2oc3cc(NCC)c(C)cc3c(-c3ccccc3C(=O)OCC)c-2cc1C`, the Km in the assay with Cyanidioschyzon merolae [1] is 2.9 µM. Besides, the Ki in assay [2] came to 690 µM. Moreover, in the assay on Saccharomyces cerevisiae [3], the outcome was inactive. Moreover, in the assay with Saccharomyces cerevisiae [4], the outcome was Active.
Regarding `CCCC/N=c1/cc2oc3cc(NCCCC)c(C)cc3c(-c3ccccc3C(=O)OCCCC)c-2cc1C`, the Km with Cyanidioschyzon merolae [1] amounted to 3.2 µM. The Ki in assay [2] turned out to be 160 µM.
Taken in the same sequence, the figures for `O=C(OCc1cccc([N+](=O)[O-])c1)c1ccccc1C1=c2cc3c(cc2Oc2cc4c(cc21)CCCN4)=NCCC3` were 0.55 µM and 12 µM.
As for `CCCCOC(=O)c1ccccc1-c1c2cc(C)c(=[N+]3CCCC3)cc-2oc2cc(N3CCCC3)c(C)cc12`, in the assay on Cyanidioschyzon merolae [1], the Km came out at 1.1 µM. Besides, the Ki in assay [2] worked out at 110 µM.
With `COc1cccc(COC(=O)c2ccccc2C2=c3cc4c(cc3Oc3cc5c(cc32)CCCN5)=NCCC4)c1`, in the assay with Cyanidioschyzon merolae [1], the Km turned out to be 0.58 µM. In assay [2], the Ki stood at 8.2 µM.
For the compound `O=C(OCc1ccccc1)c1ccccc1C1=c2cc3c(cc2Oc2cc4c(cc21)CCCN4)=NCCC3`, the Km in the assay with Cyanidioschyzon merolae [1] was determined as 0.81 µM. In addition, the Ki in assay [2] is 8.9 µM.
Regarding `COc1cccc(OC)c1COC(=O)c1ccccc1C1=c2cc3c(cc2Oc2cc4c(cc21)CCCN4)=NCCC3`, the Km in the assay on Cyanidioschyzon merolae [1] is 0.55 µM. Besides, the Ki in assay [2] turned out to be 5.8 µM. Besides, the Ratio with Cyanidioschyzon merolae [5] was found to be 5. In the assay with Cyanidioschyzon merolae [6], the Ratio Ki stood at 120. Further, the Activity with Cyanidioschyzon merolae [7] amounted to 30%.
On to `COc1cc(COC(=O)c2ccccc2C2=c3cc4c(cc3Oc3cc5c(cc32)CCCN5)=NCCC4)cc(OC)c1`, for which the Km with Cyanidioschyzon merolae [1] was 0.31 µM. Besides, the Ki in assay [2] came out at 31 µM.
